AF4-AF9 inh: blocks AF4 peptide binding to human AF9. AlphaScreen, biotin-AF4 peptide binding to FLAG-AF9. inhibition, % at 10 µM. P42568. 0.47% of 350,000 active;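 active means every replicate reaching a set inhibition limit, whatever the replicate mean, cut at about 25% in these data; inconclusive means mean inhibition reaches that limit but some replicates miss it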
FN deposit inh: fibronectin deposition inhibition; AH1F fibroblasts, Alexa488-fibronectin deposition fluorescence, overnight; inhibition, % at 12.6 µM; 0.086% of 350,000 active;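 active means mean inhibition across replicates of 30% or more, regardless of how many single replicates reach that level; inconclusive means mean under 30% yet at least half of replicates reach 30%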
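Assay system: AH1F fibroblasts / Quantity: 10000 cells per well / Medium: DMEM plus 2% serum, read in PBS / Reagent: labelled fibronectin 24 nM / Dosing: single dose, pinned / Times: 1 h cell attachment, overnight exposure to compound and label / Signal: fluorescence, ex 485 nm, em 525 nm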
PDI turbidity: inhibitors of human protein disulfide isomerase | PDI insulin aggregation turbidity, A650, 90 min | inhibition, % at 10 µM | 0.052% of 350,000 active | AID 588391;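 active means mean inhibition across replicates of 30% or more, whatever share of single replicates reach that level; inconclusive means mean inhibition below 30% while every single replicate reaches 30%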
Target sequence (P07237 whole entry, looked up): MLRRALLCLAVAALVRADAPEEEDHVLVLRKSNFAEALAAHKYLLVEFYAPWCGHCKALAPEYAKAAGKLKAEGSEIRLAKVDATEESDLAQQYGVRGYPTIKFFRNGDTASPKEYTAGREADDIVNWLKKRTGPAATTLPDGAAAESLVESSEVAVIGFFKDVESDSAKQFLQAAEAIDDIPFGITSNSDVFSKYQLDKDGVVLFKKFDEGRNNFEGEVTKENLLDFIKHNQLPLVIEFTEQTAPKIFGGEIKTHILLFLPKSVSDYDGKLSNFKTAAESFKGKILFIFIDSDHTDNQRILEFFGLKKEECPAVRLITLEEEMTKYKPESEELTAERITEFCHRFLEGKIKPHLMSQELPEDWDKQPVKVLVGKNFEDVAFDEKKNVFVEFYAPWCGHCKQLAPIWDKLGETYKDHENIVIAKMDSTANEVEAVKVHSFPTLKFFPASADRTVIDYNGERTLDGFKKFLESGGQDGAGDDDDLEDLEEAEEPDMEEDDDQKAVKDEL
ERp5 block: ERp5 (human) disulfide isomerase inhibition. ERp5 insulin aggregation, absorbance 650 nm, 90 min. inhibition, % at 9.99 µM. AID 651711. 0.05% of 350,000 active. Q15084;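 active means mean replicate inhibition above about 25%, with every replicate also reaching it, limit read from the data, passing the limit was not always enough; inconclusive means only one of those two criteria met; inactive means neither criterion met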
SIRT5 block: blocks human SIRT5 desuccinylation of peptide; Q9NXA8; Purified SirT5, succinyl-peptide AMC, trypsin-coupled fluorescence; inhibition, % at 15 µM; 1.1% of 330,000 active; AID 652115; in the data active means inhibition above about 15%; inconclusive means no clear call, values can overlap the other calls
Of the large screens only hits and unclear results are named; the others gave an inactive call; ! = a repeat was not active. Shown are actives, neighbours in structure and some others; about 1.3% of the full set was active somewhere.

CO[C@H]1CN(C)C(=O)c2cc(NC(=O)Nc3ccc(Cl)c(Cl)c3)ccc2OC[C@@H](C)NC[C@@H]1C	FN deposit inh 32! (no result: AF4-AF9 inh, PDI turbidity, ERp5 block)
C[C@@H]1CCCCO[C@@H](CN(C)CC2CCCCC2)[C@@H](C)CN([C@@H](C)CO)C(=O)c2cc(NS(=O)(=O)c3ccc(F)cc3)ccc2O1	SIRT5 block 19 (no result: FN deposit inh, PDI turbidity)
C[C@H]1CCCCO[C@H](CN(C)C(=O)Nc2ccc(C(F)(F)F)cc2)[C@@H](C)CN([C@@H](C)CO)C(=O)c2cc(NC(=O)Nc3ccc(F)cc3)ccc2O1	SIRT5 block 17 (no result: PDI turbidity)
C[C@@H]1CN([C@@H](C)CO)S(=O)(=O)c2ccc(C#Cc3ccncc3)cc2O[C@@H]1CN(C)S(=O)(=O)c1ccc(F)cc1	none (no result: FN deposit inh, PDI turbidity)
CC(=O)N1CC[C@@H]2[C@H](CO)Nc3ccc(C#Cc4cccnc4)cc3[C@@H]21	SIRT5 block 18 (no result: PDI turbidity)
COc1ccc(CCNC(=O)Cn2ccc3cc(S(=O)(=O)N4CCCC4)ccc32)cc1OC	none
C[C@@H]1CN([C@H](C)CO)C(=O)c2cc(NC(=O)Nc3ccc4c(c3)OCO4)ccc2O[C@@H](C)CCCCO[C@@H]1CN(C)C(=O)C1CCCCC1	none (no result: FN deposit inh, PDI turbidity)
COC1OC(c2ccccc2)=C(c2ccc(C(N)=O)cc2)c2ccc(F)cc21 (stereo unspecified)	SIRT5 block 36 (no result: PDI turbidity)
CO[C@H]1CN(C)C(=O)c2ccc(NC(=O)Nc3ccc(Cl)c(Cl)c3)cc2OC[C@H](C)NC[C@H]1C	SIRT5 block 100 (no result: PDI turbidity)
Cc1ccc(S(=O)(=O)Nc2ccc3c(c2)C(=O)N([C@@H](C)CO)C[C@@H](C)[C@H](CN(C)S(=O)(=O)c2ccccc2)OCCCC[C@@H](C)O3)cc1	none (no result: PDI turbidity)
CCCOc1ccc(S(=O)(=O)n2cc(F)c(=O)[nH]c2=O)cc1	none
COC(=O)C1(C(=O)OC)Sc2ccccc2C1=O	none (no result: AF4-AF9 inh, FN deposit inh, ERp5 block, SIRT5 block)
C[C@@H]1CCCCO[C@H](CN(C)Cc2ccccc2)[C@H](C)CN([C@H](C)CO)C(=O)c2cc(NC(=O)Cc3ccccc3)ccc2O1	SIRT5 block 16 (no result: PDI turbidity)
COc1ccc(C(=O)NC2CCCCCCC2)cc1OC	none (no result: ERp5 block)
CC(C)NC(=O)N[C@H]1C[C@@H]2O[C@@H](CO)CC[C@@H]2O[C@@H]1CCc1ccc(-c2ccccc2F)cc1	AF4-AF9 inh 33 (no result: FN deposit inh, PDI turbidity)
O=C(Cn1ccc2ccccc2c1=O)NCCC(=O)N1CCN(C2CCCCC2)CC1	none (no result: AF4-AF9 inh, ERp5 block, SIRT5 block)
CSCC[C@H](NC(=O)Cc1ccc(Cl)cc1)C(=O)N1CCC2(CC1)NCCc1[nH]cnc12	none
CC(=O)C1=C(c2ccc(Br)cc2)C(=O)c2ccccc2C1=O	FN deposit inh 39 (no result: AF4-AF9 inh, ERp5 block, SIRT5 block)
C[C@H]1CN([C@@H](C)CO)S(=O)(=O)c2ccc(C#Cc3ccc(F)cc3)cc2O[C@@H]1CN(C)S(C)(=O)=O	SIRT5 block 13.3 (no result: PDI turbidity)
C[C@H]1CCCCO[C@@H](CN(C)C(=O)Nc2ccc(F)cc2)[C@@H](C)CN([C@@H](C)CO)C(=O)c2cc(NS(=O)(=O)c3cccs3)ccc2O1	none (no result: FN deposit inh, PDI turbidity)
O=c1c2ccccc2sn1-c1cc(S(=O)(=O)N2CCOCC2)ccc1N1CCCC1	none (no result: AF4-AF9 inh, ERp5 block, SIRT5 block)
CCCCn1c(NCc2ccc(N(C)C)cc2)nc2ccccc21	AF4-AF9 inh 29
O=C(Cc1ccccn1)N1CC2(C1)[C@H](c1ccccc1)[C@H](CO)N2C(=O)c1ccccc1	none (no result: PDI turbidity)
O=C(CNC1CCCC1)Nc1ccc(N2CCCCCC2)cc1	AF4-AF9 inh 44
CO[C@@H]1CN(C)C(=O)c2cc(NC(=O)C3CCOCC3)ccc2OC[C@@H](C)N(C(=O)c2ccccc2)C[C@H]1C	none (no result: AF4-AF9 inh, PDI turbidity, ERp5 block, SIRT5 block)
c1cc(-c2ccc(C3[C@H]4CNC[C@@H]3N4CC3CCCC3)cc2)ccn1 (stereo partly specified)	AF4-AF9 inh 42.4 (no result: PDI turbidity)
COc1cc(-c2nc(-c3ccccc3)c(-c3cc([N+](=O)[O-])ccc3C)[nH]2)cc(OC)c1OC	none (no result: AF4-AF9 inh, FN deposit inh, ERp5 block, SIRT5 block)
C[C@H](CO)N1C[C@H](C)[C@@H](CN(C)C(=O)C2CCCCC2)OCCCC[C@H](C)Oc2ccc(NC(=O)Nc3ccc4c(c3)OCO4)cc2C1=O	SIRT5 block 16 (no result: FN deposit inh, PDI turbidity)
O=C(NCC1CCCCC1)[C@H]1[C@H](CO)[C@H]2Cn3c(cccc3=O)[C@@H]1N2CCc1ccccc1	SIRT5 block 18.2 (no result: FN deposit inh, PDI turbidity)
C[C@@H]1CN([C@@H](C)CO)C(=O)c2cc(NC(=O)Cc3cn(C)c4ccccc34)ccc2O[C@@H]1CN(C)Cc1ccc(Oc2ccccc2)cc1	SIRT5 block 19 (no result: FN deposit inh, PDI turbidity)
O=C(O)c1ccc(N/N=C/C2=C(N3CCOCC3)C(=C\c3ccccc3)/CC2)cc1	SIRT5 block 19.5
C=CC(=O)Nc1ccc(N(C)c2ccnc(Nc3ccc(N4CCN(C)CC4)cc3)n2)cc1	AF4-AF9 inh 60
C[C@@H]1CN([C@@H](C)CO)C(=O)c2cc(NC(=O)Nc3ccc(F)cc3)ccc2O[C@H]1CN(C)C(=O)Nc1ccc(F)cc1	none (no result: FN deposit inh, PDI turbidity)
O=C(/C=C/c1cccc(O)c1)c1cccnc1	none
C[C@H](CO)N1C[C@H](C)[C@H](CN(C)S(=O)(=O)c2ccc(F)cc2)Oc2cc(C#Cc3ccc(F)cc3)ccc2S1(=O)=O	SIRT5 block 27.4 (no result: PDI turbidity)
O=C(CSc1nc2sc3c(c2c(=O)n1-c1ccccc1)CCCC3)NCc1ccco1	none (no result: SIRT5 block)
C=CCNc1ncnc2c1ncn2[C@H]1CN(Cc2ccccc2)C[C@@H](CO)O1	none
COc1ccccc1C(=O)N1C[C@@H]2[C@H](c3ccccc31)[C@H](CO)N2Cc1ccc(F)cc1	none (no result: AF4-AF9 inh, FN deposit inh, PDI turbidity, SIRT5 block)
COc1ccccc1N1CCN(Cc2cc(Br)c(O)c3ncccc23)CC1	AF4-AF9 inh 26.8 (no result: PDI turbidity)
CO[C@@H]1CN(C)C(=O)c2cc(NC(=O)Nc3cc(Cl)cc(Cl)c3)ccc2OC[C@H](C)NC[C@@H]1C	none (no result: AF4-AF9 inh, PDI turbidity, ERp5 block)
CCC(Sc1nc2ncnc(N)c2[nH]1)C(=O)O (stereo unspecified)	SIRT5 block 17
C[C@H](CO)N1C[C@H](C)[C@@H](CN(C)C(=O)Nc2ccccc2F)Oc2cc(-c3cccc(C#N)c3)ccc2S1(=O)=O	none (no result: FN deposit inh, PDI turbidity)
